Published values collected from several papers.
In brackets after ≈: the same amount, converted by molar mass.
LCK: Tyrosine-protein kinase Lck (LCK, Homo sapiens, UniProt P06239)
MAP3K10: Mitogen-activated protein kinase kinase kinase 10 (MAP3K10, Homo sapiens, UniProt Q02779)
PIP4K2C: Phosphatidylinositol 5-phosphate 4-kinase type-2 gamma (PIP4K2C, Homo sapiens, UniProt Q8TBX8)

SMILES	target	assay	conditions	endpoint	value
N[C@@H](CC(=O)O)C(=O)O	Electrogenic aspartate/glutamate antiporter SLC25A13, mitochondrial (SLC25A13, Homo sapiens, UniProt Q9UJS0)	thermal stability, DSF	1 mM	ΔTm	~3 °C
CCCCC(=O)Nc1ccc(-c2ccc3ncn(CCC)c(=O)c3c2)cn1	Dual specificity mitogen-activated protein kinase kinase 4 (MAP2K4, Homo sapiens, UniProt P45985)	binding, competition with immobilised ligand	0.5 µM	remaining binding	100%
C1=C/COCc2cc(ccc2OCCN2CCCC2)Nc2nccc(n2)-c2cccc(c2)COC/1	Proto-oncogene tyrosine-protein kinase receptor Ret (RET, Homo sapiens, UniProt P07949, V804M)	binding	0.1 µM	remaining binding	84%
C#Cc1cnc(Nc2ccnc(CO)c2)nc1Nc1ccccc1S(C)(=O)=NC#N (stereo not shown)	LCK	enzyme activity, inhibitor	1 µM	remaining activity	14.6%
COc1cccc2c(N3CCC(CCP(=O)(O)O)CC3)ncnc12	Ectonucleotide pyrophosphatase/phosphodiesterase family member 1 (ENPP1, Homo sapiens, UniProt P22413)	binding, SPR		residence time	8.73 min
COc1cc(/C=N/NC(=S)NN=Cc2ccc([N+](=O)[O-])o2)ccc1Oc1ccnc2cc(Cl)ccc12	Aldo-keto reductase family 1 member B1 (AKR1B1, Homo sapiens, UniProt P15121)	enzyme activity, inhibitor		IC20	1.65 µg/mL (≈ 3.14 µM)
Cc1cc(O)c(-c2ccc([C@@H](C)CN(C)C)cc2)c2c1[nH]c(=O)c1sccc12	MAP3K10	enzyme activity, inhibitor	0.1 µM	inhibition	-11.7%
CNC(=O)c1ccccc1Nc1nc(Nc2ccc(CO)cc2)ncc1Cl	LCK	enzyme activity, inhibitor	1 µM	remaining activity	1.89%
CCCC(=O)Nc1ccc(-c2ccc3ncn(CCC)c(=O)c3c2)cn1	PIP4K2C	binding, competition with immobilised ligand	0.5 µM	inhibition	99.5%
CS(=O)(=NC#N)c1ccccc1Nc1nc(Nc2ccnc(CO)c2)ncc1Cl (stereo not shown)	LCK	enzyme activity, inhibitor	1 µM	remaining activity	41%
CCCCC(=O)Nc1ccc(-c2ccc3ncn(CCF)c(=O)c3c2)cn1	PIP4K2C	binding, competition with immobilised ligand	0.5 µM	inhibition	97.5%
C#Cc1cc(-c2cc(Nc3nc(N[C@@H](C)c4ccc(F)cn4)ncc3Cl)n[nH]2)ccc1C=O	MAP3K10	enzyme activity, inhibitor	0.2 µM	inhibition	54.5%
COc1ccc2oc(-c3ccc4nc(N)oc4c3)c/c(=N\c3ccccc3NC(=O)CCN)c2c1	Serine/threonine-protein kinase 38 (STK38, Homo sapiens, UniProt Q15208)	binding	1 µM	remaining binding	104%
